Reference: ChEMBL document CHEMBL3351725, “Design, synthesis and biological evaluation of (E)-3-(3,4-dihydroxyphenyl)acrylylpiperazine derivatives as a new class of tubulin polymerization inhibitors” (Bioorg Med Chem, 2014)
Values after ≈ are worked out from the molar mass of the structure shown.

What was measured:
MCF7 [1] = experiment: Antiproliferative activity against human MCF7 cells after 48 hrs by MTT assay; type: functional, cell-based; settings: MCF7, 48 h
Procedure, shortened: (§1)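 Cells diluted to 2 × 10⁴ cells/mL in complete medium, seeded in 96-well plates and incubated 24 h at 37 °C, 5% CO₂ before compound addition at preset concentrations; colchicine and CA-4 as positive references. After 48 h exposure, MTT added; 4 h later 10% SDS-5% isobutyl alcohol-0.01 M HCl extraction solution added, overnight at 37 °C, absorbance read at 570 nm.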

Tubulin = Tubulin (Bos taurus, UniProt Q6B856+Q862L2+Q862F3); experiment: Inhibition of bovine brain tubulin polymerization after 20 mins by turbidimetric method
A549 = experiment: Antiproliferative activity against human A549 cells after 48 hrs by MTT assay; type: functional, cell-based; settings: A549, 48 h; procedure, shortened: as §1
[2] = Antiproliferative activity against mouse B16F10 cells after 48 hrs by MTT assay; type: functional, cell-based; settings: B16-F10, 48 h; procedure, shortened: as §1
MCF7 [3] = experiment: Cell cycle arrest in human MCF7 cells assessed as accumulation at S phase at 2 ug/ml after 24 hrs by flow cytometry (reference value: 13.05 %); type: functional
MCF7 [4] = experiment: Cell cycle arrest in human MCF7 cells assessed as accumulation at G2/M phase at 1 ug/ml after 24 hrs by flow cytometry (reference value: 24.61 %); type: functional
MCF7 [5] = experiment: Cell cycle arrest in human MCF7 cells assessed as accumulation at G0/G1 phase at 2 ug/ml after 24 hrs by flow cytometry (reference value: 62.34 %); type: functional
MCF7 [6] = experiment: Cell cycle arrest in human MCF7 cells assessed as accumulation at S phase at 1 ug/ml after 24 hrs by flow cytometry (reference value: 13.05 %); type: functional
MCF7 [7] = experiment: Cell cycle arrest in human MCF7 cells assessed as accumulation at G2/M phase at 2 ug/ml after 24 hrs by flow cytometry (reference value: 24.61 %); type: functional
MCF7 [8] = experiment: Cell cycle arrest in human MCF7 cells after 24 hrs by flow cytometry; type: functional, cell-based
MCF7 [9] = experiment: Cell cycle arrest in human MCF7 cells assessed as accumulation at G0/G1 phase at 1 ug/ml after 24 hrs by flow cytometry (reference value: 62.34 %); type: functional

SMILES | IC50 (MCF7 [1]) [µg/mL] | IC50 (Tubulin) [µM] | IC50 (A549) [µg/mL] | IC50 [2] [µg/mL] | Activity (MCF7 [3]) [%] | Activity (MCF7 [4]) [%] | Activity (MCF7 [5]) [%] | Activity (MCF7 [6]) [%] | Activity (MCF7 [7]) [%] | Activity (MCF7 [8]) | Activity (MCF7 [9]) [%]
O=C(/C=C/c1ccc(O)c(O)c1)N1CCN(C(c2ccc(F)cc2)c2ccc(F)cc2)CC1 | 0.43 (≈ 0.955 µM) | 1.44 | 0.73 (≈ 1.62 µM) | 0.52 (≈ 1.15 µM) | – | – | – | – | – | – | –
O=C(/C=C/c1ccc(O)c(O)c1)N1CCN(c2ccc([N+](=O)[O-])cc2)CC1 | 1.14 (≈ 3.09 µM) | 4.86 | 1.56 (≈ 4.22 µM) | 1.79 (≈ 4.85 µM) | – | – | – | – | – | – | –
COc1cccc(N2CCN(C(=O)/C=C/c3ccc(O)c(O)c3)CC2)c1 | 0.92 (≈ 2.6 µM) | 3.08 | 1.27 (≈ 3.58 µM) | 1.46 (≈ 4.12 µM) | – | – | – | – | – | – | –
Cc1ccc(N2CCN(C(=O)/C=C/c3ccc(O)c(O)c3)CC2)c(C)c1 | 0.78 (≈ 2.21 µM) | 2.98 | 1.02 (≈ 2.89 µM) | 1.43 (≈ 4.06 µM) | – | – | – | – | – | – | –
COc1ccc(/C=C\c2cc(OC)c(OC)c(OC)c2)cc1O [COMBRETASTATIN A4] | 0.21 (≈ 0.664 µM) | – | 0.46 (≈ 1.45 µM) | 0.42 (≈ 1.33 µM) | – | – | – | – | – | – | –
O=C(/C=C/c1ccc(O)c(O)c1)N1CCN(C(c2ccccc2)c2ccccc2)CC1 | 0.32 (≈ 0.772 µM) | 0.92 | 0.54 (≈ 1.3 µM) | 0.44 (≈ 1.06 µM) | 13.01 | 63.39 | 2.63 | 18.18 | 84.36 | Dose-dependent effect | 18.33
O=C(/C=C/c1ccc(O)c(O)c1)N1CCN(C(c2ccccc2)c2ccc(Cl)cc2)CC1 (configuration not stated) | 0.48 (≈ 1.07 µM) | 1.56 | 0.8 (≈ 1.78 µM) | 0.68 (≈ 1.51 µM) | – | – | – | – | – | – | –
O=C(/C=C/c1ccc(O)c(O)c1)N1CCN(c2cccc(Cl)c2Cl)CC1 | 1.12 (≈ 2.85 µM) | 4.42 | 1.68 (≈ 4.27 µM) | 2.01 (≈ 5.11 µM) | – | – | – | – | – | – | –
O=C(/C=C/c1ccc(O)c(O)c1)N1CCN(c2cccc(C(F)(F)F)c2)CC1 | 1.24 (≈ 3.16 µM) | 5.89 | 1.74 (≈ 4.43 µM) | 2.01 (≈ 5.12 µM) | – | – | – | – | – | – | –
COc1ccc(N2CCN(C(=O)/C=C/c3ccc(O)c(O)c3)CC2)cc1 | 0.52 (≈ 1.47 µM) | 1.86 | 0.93 (≈ 2.62 µM) | 1.21 (≈ 3.41 µM) | – | – | – | – | – | – | –
COc1cc2c(c(OC)c1OC)-c1ccc(OC)c(=O)cc1[C@@H](NC(C)=O)CC2 [COLCHICINE] | 0.39 (≈ 0.976 µM) | – | 0.58 (≈ 1.45 µM) | 0.48 (≈ 1.2 µM) | – | 83.62 | – | 11.78 | – | – | 4.6
O=C(/C=C/c1ccc(O)c(O)c1)N1CCN(c2ccc(Cl)c(Cl)c2)CC1 | 1.28 (≈ 3.25 µM) | 4.93 | 1.74 (≈ 4.42 µM) | 1.66 (≈ 4.22 µM) | – | – | – | – | – | – | –
O=C(/C=C/c1ccc(O)c(O)c1)N1CCN(c2ccc(F)cc2)CC1 | 1.44 (≈ 4.21 µM) | 7.39 | 1.25 (≈ 3.65 µM) | 1.68 (≈ 4.91 µM) | – | – | – | – | – | – | –

Second part, led by results:

IC50 (MCF7 [1]) [µg/mL] | IC50 (Tubulin) [µM] | IC50 (A549) [µg/mL] | SMILES | IC50 [2] [µg/mL] | Activity (MCF7 [3]) [%] | Activity (MCF7 [4]) [%] | Activity (MCF7 [5]) [%] | Activity (MCF7 [6]) [%] | Activity (MCF7 [7]) [%] | Activity (MCF7 [8]) | Activity (MCF7 [9]) [%]
1.82 (≈ 5.59 µM) | 11.61 | 2.32 (≈ 7.13 µM) | O=C(/C=C/c1ccc(O)c(O)c1)N1CCN(c2ccccn2)CC1 | 3.01 (≈ 9.25 µM) | – | – | – | – | – | – | –
1.03 (≈ 3.18 µM) | 3.14 | 1.32 (≈ 4.07 µM) | O=C(/C=C/c1ccc(O)c(O)c1)N1CCN(c2ccccc2)CC1 | 1.78 (≈ 5.49 µM) | – | – | – | – | – | – | –
0.54 (≈ 1.52 µM) | 1.72 | 0.98 (≈ 2.77 µM) | COc1ccccc1N1CCN(C(=O)/C=C/c2ccc(O)c(O)c2)CC1 | 1.23 (≈ 3.47 µM) | – | – | – | – | – | – | –
1.34 (≈ 3.73 µM) | 5.28 | 1.29 (≈ 3.6 µM) | O=C(/C=C/c1ccc(O)c(O)c1)N1CCN(c2cccc(Cl)c2)CC1 | 1.71 (≈ 4.77 µM) | – | – | – | – | – | – | –
1.36 (≈ 3.79 µM) | 5.46 | 1.44 (≈ 4.01 µM) | O=C(/C=C/c1ccc(O)c(O)c1)N1CCN(c2ccccc2Cl)CC1 | 1.82 (≈ 5.07 µM) | – | – | – | – | – | – | –
1.48 (≈ 4.37 µM) | 9.28 | 2.98 (≈ 8.81 µM) | O=C(/C=C/c1ccc(O)c(O)c1)N1CCN(Cc2ccccc2)CC1 | 3.12 (≈ 9.22 µM) | – | – | – | – | – | – | –
2.06 (≈ 7.45 µM) | 12.78 | 6.54 (≈ 23.7 µM) | CCN1CCN(C(=O)/C=C/c2ccc(O)c(O)c2)CC1 | 6.44 (≈ 23.3 µM) | – | – | – | – | – | – | –
1.38 (≈ 4.03 µM) | 7.78 | 1.43 (≈ 4.18 µM) | O=C(/C=C/c1ccc(O)c(O)c1)N1CCN(c2ccccc2F)CC1 | 2.43 (≈ 7.1 µM) | – | – | – | – | – | – | –
